The record followed here is ChEMBL document CHEMBL2169809, “Identification of high-affinity P2Y₁₂ antagonists based on a phenylpyrazole glutamic acid piperazine backbone” (J Med Chem, 2012).

In general, IC50 refers to the concentration needed to halve the response being measured. Low readings indicate higher potency, high ones lower potency. In general, inhibition in vivo refers to the share of the control response that was lost under treatment. By Ki is commonly meant the dissociation constant of the complex between target and ligand, obtained from inhibition or displacement.

Test [1] concerns Platelet. Nature of the test: Inhibition of ADP-stimulated platelet aggregation in human platelet rich plasma by 96-well format based turbidimetric method. It counts as functional. The method in brief:
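Citrated (ACD-A) donor blood was spun at 150g for 15 min at room temperature to give PRP. PRP was adjusted with PPP to 3 × 10^8 platelets/mL. Compound, diluted in NaCl, was preincubated with hPRP for 5 min before ADP was added.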

The subject of test [2] is Platelet. Nature of the test: Inhibition of thrombin-stimulated platelet aggregation in human isolated platelets by light transmission aggregometry based Born method. It counts as functional, cell-based. The method in brief: (§1)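 Platelets were pelleted from PRP (430g, 20 min, room temperature) and resuspended in modified Tyrode's buffer (145 mM NaCl, 5 mM KCl, 5.5 mM glucose, 15 mM Hepes, pH 7.4). CaCl2 (0.5 mM final) was added for 2 min at 37 °C, then fibrinogen (1 mg/mL final), then antagonist. Agonist was ADP, collagen or thrombin (0.1 U/mL final). Born aggregometry with stirring; % inhibition from AUC; IC50 from at least triplicate runs.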

Test [3] relates to Platelet. Nature of the test: Inhibition of ADP-stimulated platelet aggregation in human isolated platelets by light transmission aggregometry based Born method. In kind it is functional, cell-based. The method in brief: as §1
A further test deals with Canis familiaris. The test can be described thus: Antiplatelet aggregatory activity in dog assessed as inhibition of ADP-induced platelet aggregation at 10 mg/kg after 24 hrs. It counts as functional. As to conditions: Canis lupus familiaris. The gist of the method:
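Ex vivo dog model: compound given orally at 10 mg/kg. Whole-blood platelet aggregation was measured by impedance 24 h after dosing, with ADP as agonist. Inhibition was calculated from mean area under the curve.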

The next test deals with P2Y purinoceptor 12 (Homo sapiens, UniProt Q9H244). The test can be described thus: Displacement of [33P]2-MeS-ADP from human recombinant P2Y12 receptor expressed in CHO cell membranes by scintillation counting method.
Sequence of P2Y purinoceptor 12 (Q9H244 whole entry): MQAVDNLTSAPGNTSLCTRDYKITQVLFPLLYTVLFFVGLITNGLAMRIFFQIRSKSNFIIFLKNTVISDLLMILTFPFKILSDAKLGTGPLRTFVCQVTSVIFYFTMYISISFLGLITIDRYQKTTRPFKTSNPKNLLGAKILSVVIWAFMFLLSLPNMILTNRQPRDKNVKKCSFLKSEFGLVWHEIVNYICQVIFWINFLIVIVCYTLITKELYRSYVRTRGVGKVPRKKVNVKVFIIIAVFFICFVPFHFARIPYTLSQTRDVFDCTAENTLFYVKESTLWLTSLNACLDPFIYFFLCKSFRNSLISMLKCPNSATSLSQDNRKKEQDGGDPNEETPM
Test [4] deals with Platelet. Nature of the test: Inhibition of ADP-stimulated platelet aggregation in human platelet rich plasma by light transmission aggregometry based Born method. It counts as functional, cell-based.
In the next test the target is P2Y purinoceptor 1 (Homo sapiens, UniProt P47900). Nature of the test: Displacement of [33P]2-MeS-ADP from human recombinant P2Y1 receptor expressed in CHO cell membranes by scintillation counting method.
Sequence of P2Y purinoceptor 1 (P47900 whole entry): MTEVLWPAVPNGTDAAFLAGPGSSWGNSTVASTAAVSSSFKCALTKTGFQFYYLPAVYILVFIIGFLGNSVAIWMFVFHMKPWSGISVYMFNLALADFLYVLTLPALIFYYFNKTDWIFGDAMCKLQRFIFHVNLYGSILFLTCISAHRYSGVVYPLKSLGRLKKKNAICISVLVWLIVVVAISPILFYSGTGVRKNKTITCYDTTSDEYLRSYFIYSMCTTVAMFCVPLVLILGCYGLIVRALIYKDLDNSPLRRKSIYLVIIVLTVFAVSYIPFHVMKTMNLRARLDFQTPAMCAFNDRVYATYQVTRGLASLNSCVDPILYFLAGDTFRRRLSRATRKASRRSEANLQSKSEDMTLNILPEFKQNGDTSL
Test [5] has as its system Platelet. The test can be described thus: Inhibition of collagen-stimulated platelet aggregation in human isolated platelets by light transmission aggregometry based Born method. It counts as functional, cell-based. The method in brief:
as §1

As to `CCCCOC(=O)N1CCN(C(=O)CNC(=O)c2cc(OCC(=O)N3CCC[C@H]3C(=O)NC3CCC3)n(-c3ccccc3)n2)CC1`, the IC50 in the test on Platelet [1] was 30 nM; with Platelet [2], greater than 2000 nM; in the test with Platelet [3] it was 22 nM; in the test on Platelet [4], 46 nM; in the test on Platelet [5] it was greater than 2000 nM. Also, in the test with Canis familiaris, the inhibition in vivo at 10 mg/kg was 73%. Also, the Ki is 7.7 nM at P2Y purinoceptor 12 and greater than 20000 nM at P2Y purinoceptor 1.
Turning to `CCOC(=O)N1CCN(C(=O)[C@H](CCC(=O)O)NC(=O)c2cc(OCC(=O)N3CCC[C@H]3C(=O)NC3CCC3)n(-c3ccccc3)n2)CC1`, the half-maximal inhibitory concentration (IC50) was 25 nM in the test on Platelet [1]; greater than 2000 nM in the test with Platelet [2]; 7 nM in the test with Platelet [3]; 9 nM in the test with Platelet [4]; greater than 2000 nM in the test on Platelet [5]. In addition, the results for the inhibitory constant (Ki) at P2Y purinoceptor 12 and at P2Y purinoceptor 1 were 7.3 nM and greater than 20000 nM, respectively.
On to `CCOC(=O)N1CCN(C(=O)[C@H](CCC(=O)O)NC(=O)c2cc(OC3(C(=O)OCC)CCC3)n(-c3ccccc3)n2)CC1`, for which the 50% inhibitory concentration (IC50) is 3300 nM in the test on Platelet [1]; greater than 2000 nM in the test with Platelet [2]; 701 nM with Platelet [3]; 2930 nM with Platelet [4]; greater than 2000 nM in the test on Platelet [5]. The Ki on P2Y purinoceptor 12 is 139 nM; at P2Y purinoceptor 1 it was greater than 20000 nM.
